Data on six compounds can be found in ChEMBL document CHEMBL3045815, “The cruciferous phytoalexins rapalexin A, brussalexin A and erucalexin: chemistry and metabolism in Leptosphaeria maculans” (Bioorg Med Chem, 2012).

Data set [1] in a line: Half life in water. In kind it is physicochemical.
For data set [2], the system named is Plenodomus lingam. In words: Antifungal activity against Leptosphaeria maculans assessed as mycelial radial growth inhibition on potato dextrose agar at 0.10 mM relative to control. In kind it is functional. The method in brief:
(§1)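 Mycelial radial growth on PDA. L. maculans isolates BJ-125 or UAMH-9410 were grown on V8 agar for 14 days at 23 °C under constant light. Wells with PDA containing test compound (0.50, 0.20 or 0.10 mM) or control, each with 1% CH3CN, were inoculated centrally with inverted 4 mm plugs from 7-day-old V8 plates. Growth after 5 days under constant light gave % inhibition = 100 − (amended/control growth × 100); ± SD.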

Data set [3] concerns Plenodomus lingam. In words: Antifungal activity against Leptosphaeria maculans assessed as mycelial radial growth inhibition on potato dextrose agar at 0.20 mM relative to control. Format: functional. An outline of the steps: as §1
The test system of data set [4] is Plenodomus lingam. In words: Antifungal activity against Leptosphaeria maculans assessed as mycelial radial growth inhibition on potato dextrose agar at 0.50 mM relative to control. Format: functional. The method in brief:
as §1

A short description of data set [5]: Half life in Leptosphaeria maculans. In kind it is ADME, organism-based. Particulars: plenodomus lingam. An outline of the steps:
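Minimal medium inoculated with L. maculans BJ-125 spores was shaken at 120 rpm and 23 °C under constant light. After 2 days, compound was added in CH3CN (0.10 mM final); uninoculated medium served as control. Samples were taken immediately and at intervals up to 72–96 h, then frozen or extracted with EtOAc. Extracts were concentrated, taken up in CH3CN and analysed by HPLC.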

The nature of data set [6]: Half life in potato dextrose agar medium. Format: physicochemical.

Usually half-life stands for how long it takes for the measured level to halve. High values mean slow decline, low ones rapid decline. By inhibition is commonly meant the drop in the measured response relative to a control, in per cent.

As for `OCc1c[nH]c2ccccc12` [INDOLE-3-CARBINOL], in data set [1], the half-life was more than 4320 min. In addition, in the data set on Plenodomus lingam [2], the inhibition at 100 µM turned out to be 19%. Further, the inhibition at 200 µM with Plenodomus lingam [3] was 27%. Besides, the inhibition at 500 µM with Plenodomus lingam [4] is 52%.

`CON1c2ccccc2C(=O)C12CN=C(SC)S2` (racemic) [RAC-ERUCALEXIN]: the half-life in data set [5] is less than 360 min. The inhibition at 100 µM in the data set on Plenodomus lingam [2] was 6%. For the same compound, the inhibition at 200 µM with Plenodomus lingam [3] was 17%. In the data set on Plenodomus lingam [4], the inhibition at 500 µM was 40%.

As for `C=CCNC(=O)SCc1c[nH]c2ccccc12` [BRUSSALEXIN A], the half-life in data set [1] is 2880 min; in data set [6], 900 min. Moreover, the inhibition at 100 µM in the data set with Plenodomus lingam [2] came to 7%. Moreover, in the data set on Plenodomus lingam [3], the inhibition at 200 µM is 25%. Moreover, in the data set on Plenodomus lingam [4], the inhibition at 500 µM came out at 43%.

With `CON1c2ccccc2C(O)C12CN=C(SC)S2` (mixture of isomers) [DIHYDROERUCALEXIN], in the data set with Plenodomus lingam [2], the inhibition at 100 µM was found to be 7%. In addition, the inhibition at 200 µM in the data set with Plenodomus lingam [3] turned out to be 13%. For the same compound, the inhibition at 500 µM in the data set on Plenodomus lingam [4] came out at 23%.

Consider `CNC(=S)SCc1c[nH]c2ccccc12`, for which the half-life in data set [1] is 1200 min; in data set [6], 1440 min. Also, in the data set on Plenodomus lingam [2], the inhibition at 100 µM was found to be 17%. For the same compound, the inhibition at 200 µM in the data set with Plenodomus lingam [3] stood at 35%. Further, the inhibition at 500 µM with Plenodomus lingam [4] is 61%.

With `COc1cccc2[nH]cc(N=C=S)c12` [RAPALEXIN A], the inhibition at 100 µM with Plenodomus lingam [2] came to 21%. For the same compound, in the data set on Plenodomus lingam [3], the inhibition at 200 µM was 53%. Moreover, the inhibition at 500 µM with Plenodomus lingam [4] was found to be 100%.
